Experimental data taken from ChEMBL document CHEMBL1933058, “5-(2-amino-pyrimidin-4-yl)-1H-pyrrole and 2-(2-amino-pyrimidin-4-yl)-1,5,6,7-tetrahydro-pyrrolo[3,2-c]pyridin-4-one derivatives as new classes of selective and orally available Polo-like kinase 1 inhibitors” (Bioorg Med Chem Lett, 2012).
In brackets after ≈: the same amount, converted by molar mass. Activity calls are given as the source filed them. The calls are words filed in the database; no cut-off is given here.

Experiments:
A2780 [1] = assay: Cell cycle arrest in human A2780 cells assessed as accumulation at G2/M phase at 0.05 to 5 uM after 24 hrs by FACS analysis; assay type: functional, cell-based
In short: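 A2780 cells were exposed for 24 h to 0.05, 0.5 or 5 µM. Cell-cycle distribution was read by flow cytometry (FACS), scoring G2-M accumulation. Nocodazole-treated cells served as positive control.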

A2780 [2] = assay: Cell cycle arrest in human A2780 cells assessed as increase of phospho Ser10 histone H3 level after 24 hrs by Western blotting analysis; assay type: functional, cell-based
In short: (§1)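 A2780 cells were treated for 24 h at 0.05, 0.5 and 5 µM, with nocodazole as positive control. Lysates were immunoblotted for pSer10 histone H3, pThr199 nucleophosmin, cyclin B1, cyclin A, PARP cleavage and caspase 3 activation.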

A2780 [3] = assay: Cell cycle arrest in human A2780 cells assessed as induction of phospho Thr199 nucleophosmin level after 24 hrs by Western blotting analysis; assay type: functional, cell-based; in short: as §1
A2780 [4] = assay: Induction of apoptosis in human A2780 cells assessed as PARP cleavage at 5 uM after 24 hrs by Western blotting analysis; assay type: functional, cell-based; in short: as §1
A2780 [5] = assay: Induction of apoptosis in human A2780 cells assessed as caspase3 activation at 5 uM after 24 hrs by Western blotting analysis; assay type: functional, cell-based; in short: as §1
A2780 [6] = assay: Cell cycle arrest in human A2780 cells assessed as increase of phospho Ser10 histone H3 level at 0.05 to 5 uM after 1 hr by Western blotting analysis; assay type: functional, cell-based
In short: (§2)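 A2780 cells got 1 h exposure at 0.05, 0.5 and 5 µM, with nocodazole-treated cells as comparator. Western blot was used to probe the PLK1 substrate marker pSer46 TCTP and the mitotic marker pSer10 histone H3.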

A2780 [7] = assay: Cell cycle arrest in human A2780 cells assessed as reduction of phospho Ser46 TCTP level at 0.05 to 5 uM after 1 hr by Western blotting analysis; assay type: functional, cell-based; in short: as §2
[8] = target: Serine/threonine-protein kinase PLK1 (Homo sapiens, UniProt P53350); assay: Inhibition of PLK1
[9] = target: Serine/threonine-protein kinase PLK2 (Homo sapiens, UniProt Q9NYY3); assay: Inhibition of PLK2
[10] = target: Serine/threonine-protein kinase PLK3 (Homo sapiens, UniProt Q9H4B4); assay: Inhibition of PLK3
[11] = target: Cyclin-dependent kinase 2/cyclin A (Homo sapiens, UniProt P24941); assay: Inhibition of CDK2/cyclin A; assay type: protein-complex assay
Aurora kinase A = target: T1, Aurora kinase A (Homo sapiens, UniProt O14965); assay: Inhibition of Aurora-A
T1 sequence (O14965 whole entry): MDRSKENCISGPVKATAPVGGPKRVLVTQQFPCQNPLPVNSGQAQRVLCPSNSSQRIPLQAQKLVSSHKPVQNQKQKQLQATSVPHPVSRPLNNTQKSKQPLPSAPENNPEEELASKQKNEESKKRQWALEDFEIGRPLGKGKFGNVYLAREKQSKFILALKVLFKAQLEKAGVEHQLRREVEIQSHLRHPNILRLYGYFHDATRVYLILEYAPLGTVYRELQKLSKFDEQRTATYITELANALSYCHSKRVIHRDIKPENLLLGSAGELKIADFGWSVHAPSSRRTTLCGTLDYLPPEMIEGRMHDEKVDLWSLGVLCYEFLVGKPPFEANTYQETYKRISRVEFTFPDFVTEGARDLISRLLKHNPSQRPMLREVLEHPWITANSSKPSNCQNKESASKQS

A2780 [12] = assay: Antiproliferative activity against human A2780 cells; assay type: functional, cell-based
[13] = Inhibition of CK2
[14] = target: Tyrosine-protein kinase ABL1 (Homo sapiens, UniProt P00519); assay: Inhibition of c-ABL
[15] = target: RAC-alpha serine/threonine-protein kinase (Homo sapiens, UniProt P31749); assay: Inhibition of AKT1
Aurora kinase B = Aurora kinase B (Homo sapiens, UniProt Q96GD4); assay: Inhibition of Aurora-B
[16] = target: Protein-tyrosine kinase 6 (Homo sapiens, UniProt Q13882); assay: Inhibition of BRK
[17] = target: Cell division cycle 7-related protein kinase (Homo sapiens, UniProt O00311); assay: Inhibition of CDC7
[18] = target: Cyclin-dependent kinase 1/cyclin B1 (Homo sapiens, UniProt P06493); assay: Inhibition of CDK1/cyclin B; assay type: protein-complex assay
[19] = target: Cyclin-dependent kinase 2/cyclin E1 (Homo sapiens, UniProt P24941); assay: Inhibition of CDK2/cyclin E; assay type: protein-complex assay
[20] = target: Cyclin-dependent kinase 4/cyclin D1 (Homo sapiens, UniProt P11802); assay: Inhibition of CDK4/cyclin D1; assay type: protein-complex assay
[21] = target: Cyclin-dependent kinase 5 activator 1 (Homo sapiens, UniProt Q15078); assay: Inhibition of CDK5/P25
[22] = target: Serine/threonine-protein kinase Chk1 (Homo sapiens, UniProt O14757); assay: Inhibition of CHK1
[23] = target: Epidermal growth factor receptor (Homo sapiens, UniProt P04626+P00533+Q15303+P21860); assay: Inhibition of EGFR1; assay type: protein assay
[24] = target: Mitogen-activated protein kinase 1 (Homo sapiens, UniProt P28482); assay: Inhibition of ERK2
[25] = target: Fibroblast growth factor receptor 1 (Homo sapiens, UniProt P11362); assay: Inhibition of FGFR1
[26] = target: Glycogen synthase kinase-3 beta (Homo sapiens, UniProt P49841); assay: Inhibition of GSK3-beta
[27] = target: Insulin-like growth factor 1 receptor (Homo sapiens, UniProt P08069); assay: Inhibition of IGFR1
[28] = target: Inhibitor of nuclear factor kappa-B kinase subunit beta (Homo sapiens, UniProt O14920); assay: Inhibition of IKK2
Insulin receptor = Insulin receptor (Homo sapiens, UniProt P06213); assay: Inhibition of IR
[29] = target: Tyrosine-protein kinase JAK2 (Homo sapiens, UniProt O60674); assay: Inhibition of JAK2
[30] = target: Mast/stem cell growth factor receptor Kit (Homo sapiens, UniProt P10721); assay: Inhibition of KIT
[31] = target: Tyrosine-protein kinase Lck (Homo sapiens, UniProt P06239); assay: Inhibition of LCK
[32] = target: MAP kinase-activated protein kinase 2 (Homo sapiens, UniProt P49137); assay: Inhibition of MAP-KAPK2
[33] = target: Hepatocyte growth factor receptor (Homo sapiens, UniProt P08581); assay: Inhibition of MET
[34] = target: Serine/threonine-protein kinase 26 (Homo sapiens, UniProt Q9P289); assay: Inhibition of MST4
[35] = target: Serine/threonine-protein kinase Nek6 (Homo sapiens, UniProt Q9HC98); assay: Inhibition of NEK6
[36] = Inhibition of NIM
[37] = target: Mitogen-activated protein kinase 14 (Homo sapiens, UniProt Q16539); assay: Inhibition of P38alpha
[38] = target: Serine/threonine-protein kinase PAK 4 (Homo sapiens, UniProt O96013); assay: Inhibition of PAK4
[39] = Inhibition of PDGFR
[40] = target: cAMP-dependent protein kinase catalytic subunit alpha (Homo sapiens, UniProt P17612); assay: Inhibition of PKAalpha
[41] = target: Protein kinase C beta type (Homo sapiens, UniProt P05771); assay: Inhibition of PKCbeta
[42] = target: Proto-oncogene tyrosine-protein kinase receptor Ret (Homo sapiens, UniProt P07949); assay: Inhibition of RET
[43] = Inhibition of SULU1
[44] = target: High affinity nerve growth factor receptor (Homo sapiens, UniProt P04629); assay: Inhibition of TRKA
[45] = target: Vascular endothelial growth factor receptor 2 (Homo sapiens, UniProt P35968); assay: Inhibition of VEGFR2
[46] = target: Vascular endothelial growth factor receptor 3 (Homo sapiens, UniProt P35916); assay: Inhibition of VEGFR3
A-375 = assay: Antiproliferative activity against human A375 cells; assay type: functional, cell-based
HCT-116 = assay: Antiproliferative activity against human HCT116 cells; assay type: functional, cell-based
LNCaP = assay: Antiproliferative activity against human LNCAP cells; assay type: functional, cell-based
MDA-MB-468 = assay: Antiproliferative activity against human MDA-MB-468 cells; assay type: functional, cell-based
K562 = assay: Antiproliferative activity against human K562 cells; assay type: functional, cell-based
MOLM-13 = assay: Antiproliferative activity against human MOLM13 cells; assay type: functional, cell-based
MOLT-4 = assay: Antiproliferative activity against human MOLT4 cells; assay type: functional, cell-based
[47] = Antiproliferative activity against human SUP-M2 cells; assay type: functional, cell-based
Caco-2 = assay: Apparent permeability across human Caco2 cells; assay type: ADME, cell-based
[48] = Apparent permeability of the compound by PAMPA; assay type: ADME
[49] = Intrinsic clearance in rat hepatocytes at 1 uM; assay type: ADME, cell-based, Liver, Hepatocyte; settings: read-out: CLH
[50] = Intrinsic clearance in human liver microsomes at 1 uM; assay type: ADME, Microsome; settings: read-out: CLH
[51] = Solubility of the compound at pH 7; assay type: physicochemical; settings: buffer
[52] = Tmax in Nu/Nu Balb Harlan mouse at 10 mg/kg, po; assay type: ADME, organism-based; parameters: dose 10 mg/kg, route oral; settings: in vivo

Chain of Serine/threonine-protein kinase PLK3 (Q9H4B4 whole entry): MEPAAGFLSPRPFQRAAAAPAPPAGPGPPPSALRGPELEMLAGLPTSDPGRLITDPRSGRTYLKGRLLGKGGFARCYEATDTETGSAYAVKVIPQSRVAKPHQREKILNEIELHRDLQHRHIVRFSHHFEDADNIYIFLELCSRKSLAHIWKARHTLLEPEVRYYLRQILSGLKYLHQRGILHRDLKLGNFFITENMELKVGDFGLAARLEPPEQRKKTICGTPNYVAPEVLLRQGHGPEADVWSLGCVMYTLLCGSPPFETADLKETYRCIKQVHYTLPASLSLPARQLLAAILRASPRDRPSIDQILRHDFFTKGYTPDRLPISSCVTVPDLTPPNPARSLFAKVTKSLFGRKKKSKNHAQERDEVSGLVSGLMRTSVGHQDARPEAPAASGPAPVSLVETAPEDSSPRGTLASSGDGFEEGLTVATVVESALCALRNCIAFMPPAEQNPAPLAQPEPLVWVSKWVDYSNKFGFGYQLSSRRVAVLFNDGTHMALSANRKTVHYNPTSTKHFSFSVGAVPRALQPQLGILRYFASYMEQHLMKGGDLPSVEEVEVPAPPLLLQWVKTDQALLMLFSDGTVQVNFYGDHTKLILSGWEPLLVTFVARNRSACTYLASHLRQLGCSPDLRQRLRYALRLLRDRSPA
Chain of Serine/threonine-protein kinase PLK2 (Q9NYY3 whole entry): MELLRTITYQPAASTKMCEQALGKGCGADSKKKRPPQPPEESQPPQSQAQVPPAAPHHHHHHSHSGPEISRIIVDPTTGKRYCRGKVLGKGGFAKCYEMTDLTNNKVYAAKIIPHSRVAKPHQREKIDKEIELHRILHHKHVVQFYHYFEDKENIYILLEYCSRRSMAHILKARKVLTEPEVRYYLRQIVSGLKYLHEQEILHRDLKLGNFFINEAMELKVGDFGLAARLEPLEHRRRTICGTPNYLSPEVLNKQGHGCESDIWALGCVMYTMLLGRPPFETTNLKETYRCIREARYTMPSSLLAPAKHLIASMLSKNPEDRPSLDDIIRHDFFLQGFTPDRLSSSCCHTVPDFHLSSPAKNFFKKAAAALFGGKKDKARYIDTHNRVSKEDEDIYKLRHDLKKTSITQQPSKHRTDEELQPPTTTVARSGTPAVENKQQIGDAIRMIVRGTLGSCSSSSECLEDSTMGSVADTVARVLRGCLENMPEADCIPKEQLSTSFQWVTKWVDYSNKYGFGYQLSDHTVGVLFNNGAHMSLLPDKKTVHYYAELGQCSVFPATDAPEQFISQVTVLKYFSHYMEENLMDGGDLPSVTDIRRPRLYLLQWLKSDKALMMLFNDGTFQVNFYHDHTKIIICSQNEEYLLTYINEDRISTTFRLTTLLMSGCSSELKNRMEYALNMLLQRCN
Chain of Serine/threonine-protein kinase 26 (Q9P289 whole entry): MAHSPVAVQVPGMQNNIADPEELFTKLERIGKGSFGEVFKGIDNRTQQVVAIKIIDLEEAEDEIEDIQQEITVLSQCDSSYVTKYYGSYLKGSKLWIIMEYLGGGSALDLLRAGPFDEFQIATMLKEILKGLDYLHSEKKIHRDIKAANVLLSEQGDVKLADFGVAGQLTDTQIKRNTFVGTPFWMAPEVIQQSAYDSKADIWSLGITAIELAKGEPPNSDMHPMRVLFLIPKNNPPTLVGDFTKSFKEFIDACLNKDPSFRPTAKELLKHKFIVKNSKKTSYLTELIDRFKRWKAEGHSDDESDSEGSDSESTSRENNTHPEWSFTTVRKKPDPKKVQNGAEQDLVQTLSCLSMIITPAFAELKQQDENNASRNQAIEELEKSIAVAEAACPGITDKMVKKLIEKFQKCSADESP
Chain of Inhibitor of nuclear factor kappa-B kinase subunit beta (O14920 whole entry): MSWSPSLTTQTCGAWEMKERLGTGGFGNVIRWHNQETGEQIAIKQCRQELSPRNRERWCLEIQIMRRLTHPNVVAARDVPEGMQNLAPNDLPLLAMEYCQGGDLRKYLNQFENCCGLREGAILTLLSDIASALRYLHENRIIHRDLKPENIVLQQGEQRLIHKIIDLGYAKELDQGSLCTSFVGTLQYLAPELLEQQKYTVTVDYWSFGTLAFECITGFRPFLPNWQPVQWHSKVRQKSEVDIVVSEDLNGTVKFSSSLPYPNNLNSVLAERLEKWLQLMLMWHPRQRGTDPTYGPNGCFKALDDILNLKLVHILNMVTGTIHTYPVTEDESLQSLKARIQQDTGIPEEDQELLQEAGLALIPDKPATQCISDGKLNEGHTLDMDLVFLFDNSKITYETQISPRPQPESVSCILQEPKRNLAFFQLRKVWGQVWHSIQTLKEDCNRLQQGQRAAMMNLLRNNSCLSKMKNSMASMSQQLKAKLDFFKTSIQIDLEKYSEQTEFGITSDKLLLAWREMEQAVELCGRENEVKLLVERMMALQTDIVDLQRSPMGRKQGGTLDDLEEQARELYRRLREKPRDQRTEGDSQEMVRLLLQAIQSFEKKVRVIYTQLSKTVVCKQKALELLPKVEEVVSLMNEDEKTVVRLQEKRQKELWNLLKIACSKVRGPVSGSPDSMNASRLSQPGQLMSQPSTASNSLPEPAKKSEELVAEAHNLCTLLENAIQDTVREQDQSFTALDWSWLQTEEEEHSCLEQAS
Chain of Tyrosine-protein kinase ABL1 (P00519 whole entry): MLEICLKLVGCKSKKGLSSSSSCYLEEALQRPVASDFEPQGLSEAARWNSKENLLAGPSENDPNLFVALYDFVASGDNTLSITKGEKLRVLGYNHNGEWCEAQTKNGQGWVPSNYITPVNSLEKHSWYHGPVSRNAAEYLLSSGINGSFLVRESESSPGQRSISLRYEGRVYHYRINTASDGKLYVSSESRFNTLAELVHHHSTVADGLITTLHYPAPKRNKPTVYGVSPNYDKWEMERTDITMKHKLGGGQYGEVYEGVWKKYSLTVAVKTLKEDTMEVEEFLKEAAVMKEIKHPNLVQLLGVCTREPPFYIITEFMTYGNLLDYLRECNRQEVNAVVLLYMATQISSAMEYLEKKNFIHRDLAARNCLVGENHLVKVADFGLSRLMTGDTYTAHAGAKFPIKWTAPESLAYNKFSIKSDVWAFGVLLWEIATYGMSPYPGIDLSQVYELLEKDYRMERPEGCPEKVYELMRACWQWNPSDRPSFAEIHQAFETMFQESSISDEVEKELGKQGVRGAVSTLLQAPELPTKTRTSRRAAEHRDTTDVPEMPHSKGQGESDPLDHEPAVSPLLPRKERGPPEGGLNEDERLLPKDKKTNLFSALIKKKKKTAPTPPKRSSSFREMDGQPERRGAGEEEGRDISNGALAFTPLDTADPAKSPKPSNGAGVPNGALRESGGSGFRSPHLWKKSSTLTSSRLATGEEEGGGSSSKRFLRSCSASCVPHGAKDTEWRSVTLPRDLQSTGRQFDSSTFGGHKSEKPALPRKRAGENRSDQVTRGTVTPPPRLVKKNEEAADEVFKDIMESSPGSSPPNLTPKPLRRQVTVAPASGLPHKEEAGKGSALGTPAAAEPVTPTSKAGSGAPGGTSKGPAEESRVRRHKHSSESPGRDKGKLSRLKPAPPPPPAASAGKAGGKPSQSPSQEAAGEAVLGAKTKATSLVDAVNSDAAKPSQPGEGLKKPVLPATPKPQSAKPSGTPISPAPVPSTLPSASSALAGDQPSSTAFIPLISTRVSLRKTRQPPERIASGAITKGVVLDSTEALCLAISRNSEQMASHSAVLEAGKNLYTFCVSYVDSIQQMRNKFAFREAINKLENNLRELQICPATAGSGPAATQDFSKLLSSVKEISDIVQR
Chain of Mast/stem cell growth factor receptor Kit (P10721 whole entry): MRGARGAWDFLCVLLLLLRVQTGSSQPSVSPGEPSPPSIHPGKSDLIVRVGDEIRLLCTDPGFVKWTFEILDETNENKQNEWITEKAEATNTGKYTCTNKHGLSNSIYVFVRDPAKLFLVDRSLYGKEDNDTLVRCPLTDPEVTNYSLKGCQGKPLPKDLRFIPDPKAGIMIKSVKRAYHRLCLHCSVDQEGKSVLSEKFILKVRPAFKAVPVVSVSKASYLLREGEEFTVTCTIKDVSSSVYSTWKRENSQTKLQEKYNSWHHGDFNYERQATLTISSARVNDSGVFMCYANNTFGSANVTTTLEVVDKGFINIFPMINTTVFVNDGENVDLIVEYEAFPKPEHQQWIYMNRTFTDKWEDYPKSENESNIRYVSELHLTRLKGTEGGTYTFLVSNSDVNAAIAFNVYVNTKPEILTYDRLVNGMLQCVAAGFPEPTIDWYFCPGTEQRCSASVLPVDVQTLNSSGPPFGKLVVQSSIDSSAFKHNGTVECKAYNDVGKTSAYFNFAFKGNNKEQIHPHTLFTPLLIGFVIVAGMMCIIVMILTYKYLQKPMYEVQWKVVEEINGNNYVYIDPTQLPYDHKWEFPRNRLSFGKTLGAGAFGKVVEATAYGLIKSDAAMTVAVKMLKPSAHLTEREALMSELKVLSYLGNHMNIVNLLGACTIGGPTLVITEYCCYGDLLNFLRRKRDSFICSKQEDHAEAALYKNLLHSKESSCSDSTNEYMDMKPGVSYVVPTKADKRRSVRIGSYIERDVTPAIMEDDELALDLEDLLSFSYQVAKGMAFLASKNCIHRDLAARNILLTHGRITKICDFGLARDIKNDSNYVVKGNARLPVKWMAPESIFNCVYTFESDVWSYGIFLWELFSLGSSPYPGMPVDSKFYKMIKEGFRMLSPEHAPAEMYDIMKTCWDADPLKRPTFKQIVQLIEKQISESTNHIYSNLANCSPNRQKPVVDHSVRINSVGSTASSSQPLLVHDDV
Chain of Mitogen-activated protein kinase 14 (Q16539 whole entry): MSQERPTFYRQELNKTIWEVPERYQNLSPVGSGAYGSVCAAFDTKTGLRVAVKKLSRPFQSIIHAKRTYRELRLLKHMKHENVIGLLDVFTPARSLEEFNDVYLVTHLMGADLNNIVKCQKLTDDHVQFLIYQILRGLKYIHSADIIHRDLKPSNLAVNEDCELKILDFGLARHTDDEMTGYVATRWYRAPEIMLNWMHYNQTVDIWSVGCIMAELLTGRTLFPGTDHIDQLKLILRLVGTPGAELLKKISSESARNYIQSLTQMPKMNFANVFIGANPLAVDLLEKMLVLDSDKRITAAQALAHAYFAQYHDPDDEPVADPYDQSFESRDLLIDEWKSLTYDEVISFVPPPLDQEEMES

In the case of CN1CCN(c2ccc(OC(F)(F)F)c(Nc3nccc(-c4cc(C(N)=O)cn4C)n3)c2)CC1 [listing 1 of 2 here], the Activity (A2780 [1]) is reported as “Active”, the Activity (A2780 [2]) is reported as “Dose-dependent effect” and the Activity (A2780 [3]) is reported as “Dose-dependent effect”. For the same compound, the Activity (A2780 [4]) was “Active”, the Activity (A2780 [5]) was “Active” and the Activity (A2780 [6]) was “Active”. For the same compound, the Activity (A2780 [7]) was “Active”.
Work on CN1CCN(c2ccc(OC(F)(F)F)c(Nc3nccc(-c4cc5c(n4CC(F)(F)F)CCNC5=O)n3)c2)CC1 yielded an IC50 [8] of 28 nM, an IC50 [9] of over 10 µM and an IC50 [10] of over 10 µM. It also gave an IC50 [11] of over 10 µM, an IC50 (Aurora kinase A) of over 10 µM and an IC50 (A2780 [12]) of 62 nM.
CN1CCN(c2ccc(OC(F)(F)F)c(Nc3nccc(-c4cc(C(N)=O)cn4C)n3)c2)CC1 [listing 2 of 2 here] gave an IC50 [9] of over 10 µM, an IC50 [10] of over 10 µM and an IC50 [11] of over 10 µM. The IC50 (Aurora kinase A) was over 10 µM, the IC50 (A2780 [12]) was 360 nM and the IC50 [13] was 951 nM. The IC50 [14] was over 10 µM, the IC50 [15] was over 10 µM and the IC50 (Aurora kinase B) was over 10 µM. The IC50 [16] was over 10 µM, the IC50 [17] was over 10 µM and the IC50 [18] was over 10 µM. The IC50 [19] was over 10 µM, the IC50 [20] was over 10 µM and the IC50 [21] was over 10 µM. For the same compound, the IC50 [22] was over 10 µM, the IC50 [23] was over 10 µM and the IC50 [24] was over 10 µM. It also gave an IC50 [25] of over 10 µM, an IC50 [26] of over 10 µM and an IC50 [27] of over 10 µM. For the same compound, the IC50 [28] was over 10 µM, the IC50 (Insulin receptor) was over 10 µM and the IC50 [29] was over 10 µM. For the same compound, the IC50 [30] was over 10 µM, the IC50 [31] was over 10 µM and the IC50 [32] was over 10 µM. For the same compound, the IC50 [33] was over 10 µM, the IC50 [34] was over 10 µM and the IC50 [35] was over 10 µM. It also gave an IC50 [36] of over 10 µM, an IC50 [37] of over 10 µM and an IC50 [38] of over 10 µM. For the same compound, the IC50 [39] was over 10 µM, the IC50 [40] was over 10 µM and the IC50 [41] was over 10 µM. The IC50 [42] was over 10 µM, the IC50 [43] was over 10 µM and the IC50 [44] was over 10 µM. For the same compound, the IC50 [45] was over 10 µM, the IC50 [46] was over 10 µM and the IC50 (A-375) was 386 nM. The IC50 (HCT-116) was 520 nM, the IC50 (LNCaP) was 280 nM and the IC50 (MDA-MB-468) was 624 nM. The IC50 (K562) was 590 nM, the IC50 (MOLM-13) was 201 nM and the IC50 (MOLT-4) was 253 nM. For the same compound, the IC50 [47] was 647 nM, the Papp (Caco-2) was “permeable” and the Papp [48] was 50 ×10⁻⁶ cm/s. It also gave a CLint scaled at 1 µM [49] of 408 mL/min/kg, a CLint scaled at 1 µM [50] of 14.9 mL/min/kg and a solubility [51] of 174 µM (≈ 82.7 µg/mL). The Tmax [52] was 30 min.
